pIC50: −log10 of the molar value. The source made the active and inactive calls. The rule behind the calls is not given here.

One may read the pIC50 as −log10 of the IC50, conventionally taken in molar units.

Assay [1] relates to Neutrophil. Put plainly: Cytotoxicity against human neutrophils assessed as viable cells after 2 hrs. It is filed as functional. On the set-up: concentration or dose not given beside the values. Summed up: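 Human neutrophils (2 × 10⁶/mL) from healthy donors were incubated 2 h at 37 °C under CO₂ in HBSS:PBS (3:1) with 1 mg/mL BSA, with compounds. Membrane integrity was read by fluorescein diacetate/ethidium bromide staining for 10 min at room temperature, under UV dark-field microscopy. Green cells were scored viable; red nuclei were scored necrotic.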

Assay [2] concerns Neutrophil. Put plainly: Inhibition of IL8-induced neutrophil chemotaxis after 45 mins by Boyden chamber assay. It is filed as functional, cell-based. The note with it: Homo sapiens, 0.75 h. Summed up:
(§1)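 Leading-front Boyden assay with donor neutrophils. Cells were preincubated 15 min at room temperature ± compound. Then 4 × 10⁵ cells were placed above a 3 µm cellulose ester filter, with IL8 or fMLP below. After 45 min at 37 °C, filters were hematoxylin-stained and the leading-front distance was read at ×400, 5 fields per filter, in duplicate. Net migration = stimulated minus spontaneous. IC₅₀ came from nonlinear regression, ≥3 experiments.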

The test system of assay [3] is Neutrophil. Nature of the assay: Inhibition of fMLP-induced neutrophil chemotaxis after 45 mins by Boyden chamber assay. It is filed as functional, cell-based. Conditions: Homo sapiens. Summed up:
as §1

Assay [4] has as its system Mus musculus. Put plainly: Lymphocyte percentage in zymosan-induced Swiss mouse peritoneal fluid at 100 mg/kg, po.
Assay [5] concerns Mus musculus. Nature of the assay: Inhibition of peritoneal granulocyte count in zymosan-induced Swiss mouse peritoneal fluid at 100 mg/kg, po. It is filed as functional. Summed up: (§2)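 Male Swiss mice (25-30 g), fasted 16 h, n = 8 per group, were dosed orally 1 h before i.p. zymosan (5 mg/mL, 0.2 mL). Dexamethasone 1 mg/kg os served as reference. At 4 h, peritoneal lavage used 3 mL PBS with 3 mM EDTA. Total leukocytes were counted in a Neubauer chamber (Türk 1:100), with differentials by light microscopy. Counts were compared with vehicle by Student's t-test.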

Assay [6] relates to Mus musculus. Put plainly: Monocyte percentage in zymosan-induced Swiss mouse peritoneal fluid at 100 mg/kg, po.
Assay [7] deals with Mus musculus. Put plainly: Inhibition of peritoneal cell count in zymosan-induced Swiss mouse peritoneal fluid at 100 mg/kg, po. The assay is classed as functional. Summed up: as §2
Assay [8] deals with Mus musculus. Put plainly: Granulocyte percentage in zymosan-induced Swiss mouse peritoneal fluid at 100 mg/kg, po.
Assay [9] concerns Mus musculus. Put plainly: Percentage of granulocytes in zymosan-induced Swiss mouse peritoneal fluid at 1 mg/kg, po.
Assay [10] concerns Mus musculus. Put plainly: Percentage of lymphocytes in zymosan-induced Swiss mouse peritoneal fluid at 1 mg/kg, po.
For assay [11], the system named is Mus musculus. Put plainly: Inhibition of peritoneal cell count in zymosan-induced Swiss mouse peritoneal fluid at 1 mg/kg, po. Conditions: read-out: Inhibition. It is filed as functional. In outline: as §2
Assay [12] has as its system Mus musculus. Put plainly: Percentage of monocytes in zymosan-induced Swiss mouse peritoneal fluid at 1 mg/kg, po.
The test system of assay [13] is Mus musculus. Put plainly: Inhibition of peritoneal granulocyte count in zymosan-induced Swiss mouse peritoneal fluid at 1 mg/kg, po. The assay is classed as functional. Summed up:
as §2

Consider `CCOC(=O)c1cnn(CC(O)c2ccccc2)c1NC(=O)NCc1ccc(Br)cc1` (stereo not given), for which the Activity with Neutrophil [1] is reported as 90%. Besides, in the assay with Neutrophil [2], the pIC50 is 5.41. Also, in the assay on Neutrophil [3], the outcome was inactive.
For `CCOC(=O)c1cnn(CC(O)c2ccccc2)c1NC(=O)Nc1ccc(Cl)cc1` (stereo not given), in that order: 90%, 6.46 and “inactive”.
For `CCOC(=O)c1cnn(CC(O)c2ccccc2)c1NC(=O)Nc1ccc(Br)cc1` (stereo not given), in that order: 90%, 7.04 and “inactive”.
Taken in the same sequence, the figures for `N#Cc1cnn(CC(O)c2ccccc2)c1NC(=O)Nc1ccccc1` (stereo not given) were 90%, 6.65 and “inactive”.
Consider `CCOC(=O)c1cnn(CC(O)c2ccccc2)c1NC(=O)Nc1ccc(F)cc1` (stereo not given), for which, in the assay with Neutrophil [1], the Activity is 90%. For the same molecule, in the assay on Neutrophil [2], the pIC50 was 7.48. Further, the outcome in the assay on Neutrophil [3] was inactive.
For `CCOC(=O)c1cnn(CC(O)c2ccccc2)c1NC(=O)NC1CC1` (stereo not given), the Activity with Neutrophil [1] was 90%. Moreover, the pIC50 in the assay with Neutrophil [2] is 5.26. Moreover, the outcome with Neutrophil [3] was inactive.
For `CCOC(=O)c1cnn(CC(O)c2ccccc2)c1NC(=O)Nc1ccc(C)cc1` (stereo not given), in that order: 90%, 6.35 and “inactive”.
On to `CCOC(=O)c1cnn(CC(O)c2ccccc2)c1NC(=O)N1CCCC1` (stereo not given), for which the Activity in the assay with Neutrophil [1] was 90%. The molecule also showed a negative logarithm of the IC50 (pIC50) with Neutrophil [2] of 5.31. The result with Neutrophil [3] was inactive.
In the case of `CCOC(=O)c1cnn(CC(O)c2ccccc2)c1NC(=O)NCc1ccccc1Cl` (stereo not given), the Activity in the assay on Neutrophil [1] amounted to 90%. Further, in the assay on Neutrophil [2], the pIC50 was 5.91. Further, the outcome in the assay with Neutrophil [3] was inactive.
Taken in the same sequence, the figures for `CC(C)NC(=O)Nc1c(C(=O)O)cnn1CC(O)c1ccccc1` (stereo not given) were 90%, 6.60 and “inactive”.
For `CCOC(=O)c1cnn(CC(O)c2ccccc2)c1NC(=O)NCc1ccccc1Br` (stereo not given), in that order: 90%, 5.75 and “inactive”.
Taken in the same sequence, the figures for `CCOC(=O)c1cnn(CC(O)c2ccccc2)c1NC(=O)N1CCCCC1` (stereo not given) were 90%, 5.51 and “inactive”.
In the case of `CCOC(=O)c1cnn(CC(O)c2ccccc2)c1NC(=O)Nc1cccc(F)c1` (stereo not given), the % lymphocytes at 100 mg/kg in the assay with Mus musculus [4] came to 28%. For the same molecule, the Activity with Neutrophil [1] is 90%. Further, the inhibition in vivo at 100 mg/kg with Mus musculus [5] amounted to 33%; with Mus musculus [7], 29%. For the same molecule, the % monocytes at 100 mg/kg with Mus musculus [6] is 10%. The pIC50 in the assay with Neutrophil [2] was 7.44. Further, in the assay with Mus musculus [8], the % granulocytes at 100 mg/kg was 62%. Besides, the outcome in the assay with Neutrophil [3] was inactive.
Turning to `C[C@@H]1C[C@H]2[C@@H]3CCC4=CC(=O)C=C[C@]4(C)[C@@]3(F)[C@@H](O)C[C@]2(C)[C@@]1(O)C(=O)CO` [DEXAMETHASONE], the % granulocytes at 1 mg/kg in the assay on Mus musculus [9] is 42%. This molecule also had a % lymphocytes at 1 mg/kg in the assay with Mus musculus [10] of 44%. In addition, the inhibition in vivo at 1 mg/kg is 33% in the assay with Mus musculus [11] and 62% in the assay with Mus musculus [13]. In addition, in the assay on Mus musculus [12], the % monocytes at 1 mg/kg came to 14%.
Turning to `CCOC(=O)c1cnn(CC(O)c2ccccc2)c1NC(=O)NCc1cccc(Br)c1` (stereo not given), the Activity in the assay with Neutrophil [1] was 90%. The molecule further had a pIC50 in the assay with Neutrophil [2] of 6.70. In the assay on Neutrophil [3], the result was inactive.
For `CCOC(=O)c1cnn(CC(O)c2ccccc2)c1NC(=O)Nc1cccc(C)c1` (stereo not given), in that order: 90%, 6.40 and “inactive”.
In the case of `CCOC(=O)c1cnn(CC(O)c2ccccc2)c1NC(=O)N1CCOCC1` (stereo not given), in the assay on Neutrophil [1], the Activity was determined as 90%. In the assay with Neutrophil [2], this molecule showed a negative-log IC50 (pIC50) of 6.02. Moreover, the outcome in the assay on Neutrophil [3] was inactive.
Taken in the same sequence, the figures for `CCOC(=O)c1cnn(CC(O)c2ccccc2)c1NC(=O)NCCc1ccccc1` (stereo not given) were 90%, 6.21 and “inactive”.
Consider `CC(C)NC(=O)Nc1ccnn1CC(O)c1ccccc1` (stereo not given), for which, in the assay on Neutrophil [1], the Activity came to 90%. For the same molecule, the negative-log IC50 (pIC50) in the assay on Neutrophil [2] was 6.08. The result with Neutrophil [3] was inactive.
Taken in the same sequence, the figures for `CC(C)NC(=O)Nc1c(C#N)cnn1CC(O)c1ccccc1` (stereo not given) were 90%, 7.46 and “inactive”.
Taken in the same sequence, the figures for `CCOC(=O)c1cnn(CC(O)c2ccccc2)c1NC(=O)Nc1cccc(Cl)c1` (stereo not given) were 90%, 5.81 and “inactive”.
For `CCOC(=O)c1cnn(CC(O)c2ccccc2)c1NC(=O)NCc1ccc(F)cc1` (stereo not given), in that order: 90%, 6.67 and “inactive”.
Take `CCOC(=O)c1cnn(CC(O)c2ccccc2)c1NC(=O)NCc1cccc(Cl)c1` (stereo not given): the Activity in the assay with Neutrophil [1] is 90%. Also, the pIC50 with Neutrophil [2] is 6.24. In addition, the outcome in the assay on Neutrophil [3] was inactive.
For `CCOC(=O)c1cnn(CC(O)c2ccccc2)c1NC(=O)Nc1cccc(OC)c1` (stereo not given), in that order: 90%, 5.85 and “inactive”.
Taken in the same sequence, the figures for `CCOC(=O)c1cnn(CC(O)c2ccccc2)c1NC(=O)NCc1cccc(F)c1` (stereo not given) were 90%, 6.50 and “inactive”.
Taken in the same sequence, the figures for `CCOC(=O)c1cnn(CC(O)c2ccccc2)c1NC(=O)Nc1ccccc1OC` (stereo not given) were 90%, 5.92 and “inactive”.
Take `CCOC(=O)c1cnn(CC(O)c2ccccc2)c1NC(=O)NCc1ccc(Cl)cc1` (stereo not given): in the assay on Neutrophil [1], the Activity is 90%. Moreover, in the assay with Neutrophil [2], the pIC50 was 6.03. Besides, the outcome in the assay on Neutrophil [3] was inactive.
Regarding `CCOC(=O)c1cnn(CC(O)c2ccccc2)c1NC(=O)N1CCN(Cc2ccccc2)CC1` (stereo not given), the Activity with Neutrophil [1] came out at 90%. Further, the outcome with Neutrophil [3] was inactive.
Turning to `CCOC(=O)c1cnn(CC(O)c2ccccc2)c1NC(=O)NCc1ccccc1F` (stereo not given), in the assay on Neutrophil [1], the Activity is 90%. In the assay with Neutrophil [2], this molecule had a pIC50 of 5.83. In the assay on Neutrophil [3], the result was inactive.
In the case of `CCOC(=O)c1cnn(CC(O)c2ccccc2)c1NC(=O)N1CCN(C)CC1` (stereo not given), the Activity with Neutrophil [1] worked out at 90%. In the assay with Neutrophil [2], the pIC50 is 6.06. Also, the result with Neutrophil [3] was inactive.
Turning to `CCOC(=O)c1cnn(CC(O)c2ccccc2)c1NC(=O)Nc1ccccc1F` (stereo not given), the Activity in the assay on Neutrophil [1] came to 90%. The pIC50 in the assay on Neutrophil [2] was 7.48. Besides, the result in the assay with Neutrophil [3] was inactive.
Taken in the same sequence, the figures for `CCOCCNC(=O)Nc1c(C(=O)OCC)cnn1CC(O)c1ccccc1` (stereo not given) were 90%, 6.00 and “inactive”.
Turning to `CCOC(=O)c1cnn(CC(O)c2ccccc2)c1NC(=O)Nc1cccc(Br)c1` (stereo not given), the Activity in the assay on Neutrophil [1] came out at 90%. In addition, the pIC50 with Neutrophil [2] is 6.37. In addition, the result with Neutrophil [3] was inactive.

These data come from ChEMBL document CHEMBL1146234, “Synthesis and biological evaluation of N-pyrazolyl-N'-alkyl/benzyl/phenylureas: a new class of potent inhibitors of interleukin 8-induced neutrophil chemotaxis” (J Med Chem, 2007).
